Measured values published in ChEMBL document CHEMBL4257453, “Identification of karanjin isolated from the Indian beech tree as a potent CYP1 enzyme inhibitor with cellular efficacy via screening of a natural product repository” (Medchemcomm, 2018).

Assays:
CYP1A1 [1] = target: T1, CYP1A1 (Homo sapiens, UniProt P04798); experiment: Inhibition of recombinant human CYP1A1 expressed in baker's yeast-derived microsomes (Sacchrosomes) at 10 uM using 7-ethoxyresorufin substrate by EROD assay relative to control; details: probe 7-ethoxyresorufin
T1 sequence (P04798 whole entry): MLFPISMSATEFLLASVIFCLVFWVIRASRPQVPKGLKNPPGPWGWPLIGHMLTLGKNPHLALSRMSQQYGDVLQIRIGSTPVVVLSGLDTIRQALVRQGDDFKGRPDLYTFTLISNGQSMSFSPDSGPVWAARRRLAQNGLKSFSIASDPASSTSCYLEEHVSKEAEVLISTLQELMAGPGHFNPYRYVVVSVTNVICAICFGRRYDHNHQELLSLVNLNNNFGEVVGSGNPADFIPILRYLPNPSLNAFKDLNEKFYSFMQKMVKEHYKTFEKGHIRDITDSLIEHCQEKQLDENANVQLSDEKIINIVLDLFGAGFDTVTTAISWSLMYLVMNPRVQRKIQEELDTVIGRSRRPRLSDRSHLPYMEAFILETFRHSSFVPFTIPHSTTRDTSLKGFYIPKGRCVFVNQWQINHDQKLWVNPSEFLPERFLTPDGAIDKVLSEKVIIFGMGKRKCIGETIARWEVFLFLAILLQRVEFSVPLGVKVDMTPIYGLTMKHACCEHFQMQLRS
Summary of the method: (§1)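 Yeast microsomes carrying recombinant CYP (Sacchrosomes). Substrates per isoform are 7-ethoxyresorufin, 3-cyano-7-ethoxycoumarin, EOMCC or dibenzylfluorescein, read as endpoint fluorescence. Background from compound-only wells without enzyme is subtracted. Independent triplicate runs; α-naphthoflavone positive control.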

CYP1A1 [2] = target: T1, CYP1A1; experiment: Inhibition of human recombinant CYP1A1 expressed in HEK293 cells at 10 uM using 7-ethoxyresorufin substrate preincubated for 30 mins followed by substrate addition and measured after 60 mins by fluorescence assay relative to control; format: cell-based; details: HEK293 cells expressing human recombinant CYP1A1, probe 7-ethoxyresorufin
Summary of the method: (§2)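 HEK293 cells adapted to suspension and transiently transfected with pcDNA3.1 plasmids carrying the individual CYP; 100×10^3 cells per well in triplicate. […] Fluorogenic substrate is then added at 5 μM and fluorescence read for 60 min.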

Cytochrome P450 3A4 = Cytochrome P450 3A4 (Homo sapiens, UniProt P08684); experiment: Inhibition of human recombinant CYP3A4 expressed in HEK293 cells using dibenzylfluorescein substrate substrate preincubated for 30 mins followed by substrate addition and measured after 60 mins by fluorescence assay relative to control; format: ADME, cell-based
Cytochrome P450 3A4, sequence (P08684 whole entry): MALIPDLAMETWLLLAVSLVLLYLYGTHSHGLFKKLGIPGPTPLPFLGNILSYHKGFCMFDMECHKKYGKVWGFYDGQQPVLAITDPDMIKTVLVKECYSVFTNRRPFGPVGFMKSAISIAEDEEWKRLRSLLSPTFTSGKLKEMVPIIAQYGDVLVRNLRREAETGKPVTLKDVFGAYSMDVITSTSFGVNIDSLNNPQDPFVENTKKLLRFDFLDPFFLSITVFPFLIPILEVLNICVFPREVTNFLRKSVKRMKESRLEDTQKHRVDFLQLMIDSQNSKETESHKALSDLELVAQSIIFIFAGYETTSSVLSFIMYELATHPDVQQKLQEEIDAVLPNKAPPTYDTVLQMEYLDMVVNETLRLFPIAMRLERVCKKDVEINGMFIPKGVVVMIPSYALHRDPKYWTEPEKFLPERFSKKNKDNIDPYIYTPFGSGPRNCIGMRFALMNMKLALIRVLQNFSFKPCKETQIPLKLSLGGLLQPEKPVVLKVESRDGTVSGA
Summary of the method: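 HEK293 cells adapted to suspension and transiently transfected with pcDNA3.1 plasmids carrying the individual CYP; 100×10^3 cells per well in triplicate. Fluorogenic substrate is then added at 5 μM and fluorescence read for 60 min.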

Cytochrome P450 2C19 = Cytochrome P450 2C19 (Homo sapiens, UniProt P33261); experiment: Inhibition of human recombinant CYP2C19 expressed in HEK293 cells using 3-cyano-7-ethoxycoumarin substrate substrate preincubated for 30 mins followed by substrate addition and measured after 60 mins by fluorescence assay relative to control; format: ADME, cell-based; summary of the method: as §2
Cytochrome P450 2C19, sequence (P33261 whole entry): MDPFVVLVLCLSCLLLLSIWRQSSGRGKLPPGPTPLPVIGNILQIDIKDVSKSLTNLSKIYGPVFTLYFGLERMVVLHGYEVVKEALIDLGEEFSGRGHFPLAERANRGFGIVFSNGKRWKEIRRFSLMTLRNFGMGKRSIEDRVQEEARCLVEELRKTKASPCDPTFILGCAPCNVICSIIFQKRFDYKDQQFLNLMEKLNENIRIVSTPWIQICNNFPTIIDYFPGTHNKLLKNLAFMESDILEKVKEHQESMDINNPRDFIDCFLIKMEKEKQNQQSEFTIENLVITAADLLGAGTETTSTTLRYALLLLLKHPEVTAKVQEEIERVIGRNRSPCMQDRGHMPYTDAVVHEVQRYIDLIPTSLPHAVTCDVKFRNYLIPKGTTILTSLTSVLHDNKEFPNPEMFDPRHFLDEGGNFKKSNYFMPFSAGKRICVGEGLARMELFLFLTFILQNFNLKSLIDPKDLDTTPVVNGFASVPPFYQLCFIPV

Cytochrome P450 1A1 = target: T2, Cytochrome P450 1A1 (Homo sapiens, UniProt P04798); experiment: Inhibition of human recombinant CYP1A1 expressed in HEK293 cells using 7-ethoxyresorufin substrate preincubated for 30 mins followed by substrate addition and measured after 60 mins by fluorescence assay relative to control; format: cell-based; summary of the method: as §2
T2 sequence (P04798 whole entry): T1 sequence (P04798 whole entry)

CYP1A2 = target: T3, CYP1A2 (Homo sapiens, UniProt P05177); experiment: Inhibition of recombinant human CYP1A2 expressed in baker's yeast-derived microsomes (Sacchrosomes) at 10 uM using 3-cyano-7-ethoxycoumarin substrate by EROD assay relative to control; format: ADME; details: probe 3-cyano-7-ethoxycoumarin; summary of the method: as §1
T3 sequence (P05177 whole entry): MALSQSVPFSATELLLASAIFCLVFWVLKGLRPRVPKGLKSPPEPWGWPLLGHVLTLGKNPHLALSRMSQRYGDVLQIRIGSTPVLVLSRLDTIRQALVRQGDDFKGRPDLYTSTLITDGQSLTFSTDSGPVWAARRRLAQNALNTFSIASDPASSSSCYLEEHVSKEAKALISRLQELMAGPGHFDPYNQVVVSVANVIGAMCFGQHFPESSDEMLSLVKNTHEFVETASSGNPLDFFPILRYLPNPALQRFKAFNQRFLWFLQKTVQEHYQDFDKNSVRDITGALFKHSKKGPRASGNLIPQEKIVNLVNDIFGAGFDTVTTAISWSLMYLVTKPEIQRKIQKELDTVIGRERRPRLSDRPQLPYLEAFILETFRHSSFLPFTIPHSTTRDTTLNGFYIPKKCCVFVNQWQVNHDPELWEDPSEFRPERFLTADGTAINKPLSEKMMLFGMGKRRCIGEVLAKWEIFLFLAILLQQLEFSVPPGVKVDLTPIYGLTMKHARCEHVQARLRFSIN

CYP2C19 = CYP2C19 (Homo sapiens, UniProt P33261); experiment: Inhibition of recombinant human CYP2C19 expressed in baker's yeast-derived microsomes (Sacchrosomes) at 10 uM using 3-cyano-7-ethoxycoumarin substrate by EROD assay relative to control; format: ADME; details: probe 3-cyano-7-ethoxycoumarin
CYP2C19, sequence (P33261 whole entry): as the sequence (P33261 whole entry) above
Summary of the method: as §1, with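 “(Sacchrosomes). […]” for “(Sacchrosomes).”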

CYP1B1 = target: T4, CYP1B1 (Homo sapiens, UniProt Q16678); experiment: Inhibition of recombinant human CYP1B1 expressed in baker's yeast-derived microsomes (Sacchrosomes) at 10 uM using 7-ethoxyresorufin substrate by EROD assay relative to control; format: ADME; details: probe 7-ethoxyresorufin
T4 sequence (Q16678 whole entry): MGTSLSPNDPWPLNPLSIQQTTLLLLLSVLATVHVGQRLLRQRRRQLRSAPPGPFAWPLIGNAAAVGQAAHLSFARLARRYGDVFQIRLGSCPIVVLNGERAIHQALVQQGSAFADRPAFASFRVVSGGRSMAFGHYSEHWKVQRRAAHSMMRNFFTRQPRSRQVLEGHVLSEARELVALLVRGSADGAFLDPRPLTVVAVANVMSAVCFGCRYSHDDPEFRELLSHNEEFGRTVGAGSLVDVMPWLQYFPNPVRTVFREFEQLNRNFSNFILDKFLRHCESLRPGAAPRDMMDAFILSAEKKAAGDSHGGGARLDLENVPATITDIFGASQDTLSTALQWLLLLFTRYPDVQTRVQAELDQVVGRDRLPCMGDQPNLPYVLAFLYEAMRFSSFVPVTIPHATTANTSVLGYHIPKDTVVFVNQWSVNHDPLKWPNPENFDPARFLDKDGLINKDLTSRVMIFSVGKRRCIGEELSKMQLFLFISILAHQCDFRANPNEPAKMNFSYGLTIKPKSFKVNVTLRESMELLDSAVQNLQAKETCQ
Summary of the method: as §1, with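 “(Sacchrosomes). […]” for “(Sacchrosomes).”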

Cytochrome P450 2D6 = Cytochrome P450 2D6 (Homo sapiens, UniProt P10635); experiment: Inhibition of human recombinant CYP2D6 expressed in HEK293 cells using 7-ethoxy-methyloxy-3-cyanocoumarin substrate substrate preincubated for 30 mins followed by substrate addition and measured after 60 mins by fluorescence assay relative to control; format: ADME, cell-based; summary of the method: as §2
Cytochrome P450 2D6, sequence (P10635 whole entry): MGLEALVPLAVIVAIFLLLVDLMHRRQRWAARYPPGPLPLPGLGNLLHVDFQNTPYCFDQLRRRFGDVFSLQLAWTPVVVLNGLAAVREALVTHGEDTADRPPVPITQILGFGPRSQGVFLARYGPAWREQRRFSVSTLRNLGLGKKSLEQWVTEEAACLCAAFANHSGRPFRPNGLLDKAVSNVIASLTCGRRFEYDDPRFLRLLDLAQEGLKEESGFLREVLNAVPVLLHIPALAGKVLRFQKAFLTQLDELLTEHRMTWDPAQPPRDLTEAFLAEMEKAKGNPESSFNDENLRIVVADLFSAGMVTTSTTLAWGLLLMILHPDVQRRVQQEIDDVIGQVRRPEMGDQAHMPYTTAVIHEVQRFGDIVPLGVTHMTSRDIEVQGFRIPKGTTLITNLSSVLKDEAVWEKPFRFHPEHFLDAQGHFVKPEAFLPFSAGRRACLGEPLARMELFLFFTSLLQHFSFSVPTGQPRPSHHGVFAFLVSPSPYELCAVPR

Cytochrome P450 1B1 = target: T5, Cytochrome P450 1B1 (Homo sapiens, UniProt Q16678); experiment: Inhibition of human recombinant CYP1B1 expressed in HEK293 cells using 7-ethoxyresorufin substrate substrate preincubated for 30 mins followed by substrate addition and measured after 60 mins by fluorescence assay relative to control; format: ADME, cell-based; summary of the method: as §2
T5 sequence (Q16678 whole entry): T4 sequence (Q16678 whole entry)

Cytochrome P450 2C9 = Cytochrome P450 2C9 (Homo sapiens, UniProt P11712); experiment: Inhibition of human recombinant CYP2C9 expressed in HEK293 cells using 3-cyano-7-ethoxycoumarin substrate substrate preincubated for 30 mins followed by substrate addition and measured after 60 mins by fluorescence assay relative to control; format: ADME, cell-based; summary of the method: as §2
Cytochrome P450 2C9, sequence (P11712 whole entry): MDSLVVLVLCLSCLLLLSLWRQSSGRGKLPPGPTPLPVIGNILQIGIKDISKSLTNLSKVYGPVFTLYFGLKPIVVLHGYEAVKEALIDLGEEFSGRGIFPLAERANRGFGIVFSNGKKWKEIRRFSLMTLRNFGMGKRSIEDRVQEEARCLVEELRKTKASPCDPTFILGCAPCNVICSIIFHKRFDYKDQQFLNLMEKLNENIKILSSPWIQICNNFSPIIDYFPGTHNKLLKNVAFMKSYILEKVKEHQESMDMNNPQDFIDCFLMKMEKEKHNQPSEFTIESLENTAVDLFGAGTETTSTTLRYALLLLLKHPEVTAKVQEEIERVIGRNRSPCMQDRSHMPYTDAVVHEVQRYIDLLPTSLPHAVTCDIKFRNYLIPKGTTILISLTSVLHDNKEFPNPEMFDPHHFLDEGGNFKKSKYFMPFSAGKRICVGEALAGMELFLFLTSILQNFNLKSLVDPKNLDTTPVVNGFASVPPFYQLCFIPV

CYP3A4 = CYP3A4 (Homo sapiens, UniProt P08684); experiment: Inhibition of recombinant human CYP3A4 expressed in baker's yeast-derived microsomes (Sacchrosomes) at 10 uM using dibenzylfluorescein substrate by EROD assay relative to control; format: ADME; details: probe dibenzylfluorescein
CYP3A4, sequence (P08684 whole entry): as the sequence (P08684 whole entry) above
Summary of the method: as §1, with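 “(Sacchrosomes). […]” for “(Sacchrosomes).”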

CYP2D6 = CYP2D6 (Homo sapiens, UniProt P10635); experiment: Inhibition of recombinant human CYP2D6 expressed in baker's yeast-derived microsomes (Sacchrosomes) at 10 uM using 7-ethoxy-methyloxy-3-cyanocoumarin substrate by EROD assay relative to control; format: ADME; details: probe 7-ethoxy-methyloxy-3-cyanocoumarin
CYP2D6, sequence (P10635 whole entry): as the sequence (P10635 whole entry) above
Summary of the method: as §1, with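 “(Sacchrosomes). […]” for “(Sacchrosomes).”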

CYP2C9 = CYP2C9 (Homo sapiens, UniProt P11712); experiment: Inhibition of recombinant human CYP2C9 expressed in baker's yeast-derived microsomes (Sacchrosomes) at 10 uM using 3-cyano-7-ethoxycoumarin substrate by EROD assay relative to control; format: ADME; details: probe 3-cyano-7-ethoxycoumarin
CYP2C9, sequence (P11712 whole entry): as the sequence (P11712 whole entry) above
Summary of the method: as §1, with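 “(Sacchrosomes). […]” for “(Sacchrosomes).”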

Cytochrome P450 1A2 = target: T6, Cytochrome P450 1A2 (Homo sapiens, UniProt P05177); experiment: Inhibition of human recombinant CYP1A2 expressed in HEK293 cells using 3-cyano-7-ethoxycoumarin substrate preincubated for 30 mins followed by substrate addition and measured after 60 mins by fluorescence assay relative to control; format: ADME, cell-based; summary of the method: as §2
T6 sequence (P05177 whole entry): T3 sequence (P05177 whole entry)

Structure (SMILES)	inhibition at 10 µM (CYP1A1 [1])	inhibition at 1 h, 10 µM (CYP1A1 [2])	IC50 (Cytochrome P450 3A4)	IC50 (Cytochrome P450 2C19)	IC50 (Cytochrome P450 1A1)	Ki (Cytochrome P450 1A1)	inhibition at 10 µM (CYP1A2)	inhibition at 10 µM (CYP2C19)	inhibition at 10 µM (CYP1B1)	IC50 (Cytochrome P450 2D6)	IC50 (Cytochrome P450 1B1)	IC50 (Cytochrome P450 2C9)	inhibition at 10 µM (CYP3A4)	inhibition at 10 µM (CYP2D6)	inhibition at 10 µM (CYP2C9)	IC50 (Cytochrome P450 1A2)	Ki (Cytochrome P450 1A2)
CCOc1c2occc2cc2ccc(=O)oc12	89%																
Cc1c(O)c2c(c(C(=O)/C=C/c3ccccc3)c1O)OC(C)(C)C=C2	52%																
COc1ccc(-c2cc(=O)c3c(O)c(OC)c(OC)cc3o2)cc1OC	80%	96%	> 10 µM	> 10 µM	1.38 µM	1.42 µM	90%	5%	70%	> 10 µM	2.5 µM	> 10 µM	9%	13%	7%	0.9 µM	0.78 µM
C=CCOc1cc(OCC=C)c2ccc(=O)oc2c1	69%																
COc1c(C(=O)CC(=O)c2ccccc2)ccc2occc12	85 to 87%	85%	> 10 µM	> 10 µM	2.23 µM	1.96 µM	8%	3%	12%	> 10 µM	6.04 µM	> 10 µM	9%	14%	0%	3.16 µM	3.86 µM
COc1ccc2c(c1OC)C(OC)N(C)c1c-2ccc2cc3c(cc12)OCO3 (configuration not stated)	90%	80%	> 10 µM	> 10 µM	3.03 µM	3.25 µM	7%	3%	10%	> 10 µM	7.7 µM	> 10 µM	6%	11%	4%	8.93 µM	9.16 µM
CC(C)(O)C(O)COc1c2occc2cc2ccc(=O)oc12 (configuration not stated)	72%																
O=c1cc(-c2ccccc2)oc2c1ccc1ccccc12 [ALPHA-NAPHTHOFLAVONE]								9%	96%				6%	5%	10%		
O=c1ccc2ccc3occc3c2o1 [ANGELICIN]	80%																
COc1ccc2cc3[n+](cc2c1OC)CCc1cc2c(cc1-3)OCO2 [BERBERINE CHLORIDE]	48%																
